Active and inactive are the calls of the source. No cut-off for these calls is given here.
Legend:
[1] = tested on: HEK293; assay: (§1) Sequestering activity against saccharomyces cerevisiae lipoteichoic acid assessed as inhibition of TLR2-mediated NF-kappaB induction in HEK293 cells stably transfected TLR2/MD2/CD14/alkaline phosphatase by reporter gene assay; assay type: cell-based; conditions: Staphylococcus aureus, in the assay text read “Staphylococcus aureus” for “Saccharomyces cerevisiae”
Procedure, shortened: (§2)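 HEK-Blue-2 reporter cells (TLR2, MD2, CD14, NF-κB/AP-1-driven secreted alkaline phosphatase) were grown to confluence, then stimulated with LTA purified from S. aureus (n-butanol extraction, delipidated, enzymatically deproteinated) plus graded compound concentrations. sAP was read with a chromogen at 620 nm. Dilutions were run in quadruplicate and experiments repeated three times.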

[2] = tested on: Escherichia coli; assay: Antimicrobial activity against Escherichia coli ATCC 9637 at 37 degC by broth microdilution method; assay type: functional, organism-based
Procedure, shortened: (§3)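 Broth microdilution in non-cation-supplemented Mueller-Hinton broth. Mid-log cultures were adjusted to OD600 0.5, diluted 10-fold and added to equal volumes of 2-fold serially diluted compound. Plates were incubated overnight at 37°C and read at 600 nm. MIC was the lowest concentration giving complete growth inhibition. Triplicate points from a representative experiment.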

[3] = tested on: HEK293; assay: Neutralizing activity lipopolysaccharide assessed as inhibition of TLR4-mediated NF-kappaB translocation in HEK293 cells stably transfected TLR4/MD2/CD14/alkaline phosphatase by reporter gene assay; assay type: cell-based
Procedure, shortened: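 HEK-Blue-4 cells (TLR4, MD2, CD14, NF-κB/AP-1-inducible secreted alkaline phosphatase) were grown to confluence and stimulated with E. coli O111:B4 LPS plus graded compound concentrations. Alkaline phosphatase was read with a chromogen at 620 nm. Each dilution was run in quadruplicate and experiments repeated three times.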

[4] = tested on: HEK293; assay: Sequestration activity Saccharomyces cerevisiae lipoteichoic acid assessed as inhibition of TLR2-mediated NF-kappaB translocation in HEK293 cells stably transfected TLR2/MD2/CD14/alkaline phosphatase by reporter gene assay; assay type: cell-based; conditions: Staphylococcus aureus, in the assay text read “Staphylococcus aureus” for “Saccharomyces cerevisiae”; procedure, shortened: as §2
[5] = tested on: HEK293; assay: Sequestering activity against lipoteichoic acid assessed as inhibition of TLR2-mediated NF-kappaB induction in HEK293 cells stably transfected TLR2/MD2/CD14/alkaline phosphatase by reporter gene assay
[6] = as §1; assay type: cell-based; conditions: Staphylococcus aureus, in the assay text read “Staphylococcus aureus” for “saccharomyces cerevisiae”; procedure, shortened: as §2
[7] = tested on: HEK293; assay: Neutralizing activity against saccharomyces cerevisiae lipoteichoic acid assessed as inhibition of TLR2-mediated NF-kappaB induction in HEK293 cells stably transfected TLR2/MD2/CD14/alkaline phosphatase by reporter gene assay; assay type: cell-based; conditions: Staphylococcus aureus, in the assay text read “Staphylococcus aureus” for “Saccharomyces cerevisiae”; procedure, shortened: as §2
[8] = Aqueous solubility of the compound; assay type: physicochemical; conditions: buffer
[9] = tested on: Staphylococcus aureus; assay: Antimicrobial activity against Staphylococcus aureus ATCC 13709 at 37 degC by broth microdilution method; assay type: functional, organism-based; procedure, shortened: as §3

Compound	Activity [1]	Activity [2]	inhibition [3]	inhibition [4]	inhibition [5]	EC50 [6] [µM]	inhibition [7]	solubility [8]	Activity [9]
POLYMYXIN B	Active								
CCCCCCCCCCCCCCCCS(=O)(=O)NCCCNCCCNCCCCNCCCN		Active	Active	Active	Active	1			
CCCCCCCCS(=O)(=O)NCCCNCCCCNCCCN			Active	Active	Active				
CCCCCCCCCCCCCCCCCCS(=O)(=O)NCCCNCCCCNCCCN			Active	Active	Active				
CCCCCCCCCCCCS(=O)(=O)NCCCNCCCCNCCCN			Active	Active	Active				
CCCCCCCCCCCCCCCCS(=O)(=O)NCCCNCCCCNCCCN			Active	Active	Active	1			
CCCCCCCCS(=O)(=O)NCCCNCCCNCCCCNCCCN			Active	Active	Active				
CCCCCCCCCCS(=O)(=O)NCCCNCCCNCCCCNCCCN			Active	Active	Active				
CCCCCCCCCCCCCCCCCCS(=O)(=O)NCCCNCCCNCCCCNCCCN			Active	Active	Active				
CCCCCCCCCCCCCCCCS(=O)(=O)NCCCNCCCNCCCCCCNCCCNCCCNS(=O)(=O)CCCCCCCCCCCCCCCC.Cl						60	inactive	Insoluble	Active
CCCCCCCCCCS(=O)(=O)NCCCNCCCNCCCCCCNCCCNCCCNS(=O)(=O)CCCCCCCCCC.Cl		inactive				60	inactive	Insoluble	Active
CCCCCCCCCCS(=O)(=O)NCCCNCCCCNCCCN			Active	Active	Active				
CCCCCCCCCCCCS(=O)(=O)NCCCNCCCNCCCCNCCCN		Active	Active	Active	Active				
CCCCCCCCCCCCCCCCCCS(=O)(=O)NCCCNCCCNCCCCCCNCCCNCCCNS(=O)(=O)CCCCCCCCCCCCCCCCCC.Cl						60	inactive	Insoluble	Active
CCCCCCCCS(=O)(=O)NCCCNCCCNCCCCCCNCCCNCCCNS(=O)(=O)CCCCCCCC.Cl		inactive				60	inactive	Insoluble	Active
CCCCCCCCCCCCS(=O)(=O)NCCCNCCCNCCCCCCNCCCNCCCNS(=O)(=O)CCCCCCCCCCCC.Cl						60	inactive	Insoluble	Active
